# Screens (PubChem BioAssay)
# SUMO1-SIM PPI: SUMO1-SIM interaction modulation; P63165; 360,000 compounds, 0.33% hits; inhibition, % at 20 µM; SUMO1 binding to a labelled peptide, TR-FRET, 1 h; in the data active = inhibition above about 37%
# Target sequence (P63165 whole entry, looked up): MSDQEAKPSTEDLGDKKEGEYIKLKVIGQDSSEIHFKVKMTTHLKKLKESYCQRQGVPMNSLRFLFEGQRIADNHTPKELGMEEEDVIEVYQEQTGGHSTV
# Scp-1 inhibitor: blocks human Scp-1 phosphatase activity; Q9GZU7; Recombinant Scp1, phosphopeptide, malachite green phosphate absorbance; inhibition, % at 20 µM; 340,000 compounds, 0.88% hits;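 active = inhibition above about 50% at 20 µM, limit read from the data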;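 note: plate controls were DMSO wells with enzyme for no effect and wells lacking enzyme for full effect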
#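 Times: enzyme reaction 45 min at room temperature, colour 5 min, stabilisation 30 min. Material: SCP-1 catalytic fragment, aa 76-261. Medium: Acidic Tris acetate buffer with magnesium and detergent. Signal: colorimetric free-phosphate detection, absorbance 630 nm. Read-out basis: % inhibition of SCP-1 phosphate liberation. Reagent: Phosphorylated 17-residue peptide substrate.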
# DNMT1 inh: inhibitors of human DNMT1; P26358; DNMT1 molecular beacon, Hinp1I cleavage, fluorescence; inhibition (reported as % activation of signal), % at 10 µM; 360,000 compounds, 0.83% hits; in the data active = inhibition above about 50%
# LMPTP inh: blocks human LMPTP phosphatase. P24666. recombinant LMPTP-A, OMFP fluorogenic substrate, fluorescence intensity. inhibition, % at 20 µM. 360,000 compounds, 0.22% hits;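 active = compounds that cut the enzyme signal by at least half of the control window in the single-dose screen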;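 note: plate controls were DMSO wells with enzyme plus substrate for no effect and substrate without enzyme for full effect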
#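 Buffer or medium: Bis-Tris pH 6.0, DTT, detergent; Assay system: LMPTP-A enzyme; Quantity: 0.625 nM enzyme; Detection: endpoint fluorescence intensity; Times: 50 min dark incubation at room temperature; Controls: substrate-only low control, DMSO enzyme-plus-substrate high control; Doses: single 20 µM dose; Read-out: percent inhibition versus substrate-only and uninhibited controls; Reagent: 400 µM OMFP.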
# UBC9 SUMO inh: blocks human SUMOylation mediated by UBC9; 290,000 compounds, 0.36% hits; HTRF SUMOylation assay, SAE1/SAE2 + UBC9, in vitro; inhibition, % at 35 µM; AID 2006; in the data active = inhibition above about 50%, passing the limit was not always enough
# STEP inh: inhibitors of human striatal-enriched phosphatase STEP. 360,000 compounds, 0.25% hits. inhibition, % at 20 µM. recombinant STEP, OMFP fluorogenic substrate, fluorescence;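 active = inhibition at 20 µM, scaled per plate between control wells, above about 37%, limit read from the data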;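 note: 0% = DMSO with enzyme and substrate and 100% = substrate only without enzyme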
# Target sequence (P54829 whole entry, looked up): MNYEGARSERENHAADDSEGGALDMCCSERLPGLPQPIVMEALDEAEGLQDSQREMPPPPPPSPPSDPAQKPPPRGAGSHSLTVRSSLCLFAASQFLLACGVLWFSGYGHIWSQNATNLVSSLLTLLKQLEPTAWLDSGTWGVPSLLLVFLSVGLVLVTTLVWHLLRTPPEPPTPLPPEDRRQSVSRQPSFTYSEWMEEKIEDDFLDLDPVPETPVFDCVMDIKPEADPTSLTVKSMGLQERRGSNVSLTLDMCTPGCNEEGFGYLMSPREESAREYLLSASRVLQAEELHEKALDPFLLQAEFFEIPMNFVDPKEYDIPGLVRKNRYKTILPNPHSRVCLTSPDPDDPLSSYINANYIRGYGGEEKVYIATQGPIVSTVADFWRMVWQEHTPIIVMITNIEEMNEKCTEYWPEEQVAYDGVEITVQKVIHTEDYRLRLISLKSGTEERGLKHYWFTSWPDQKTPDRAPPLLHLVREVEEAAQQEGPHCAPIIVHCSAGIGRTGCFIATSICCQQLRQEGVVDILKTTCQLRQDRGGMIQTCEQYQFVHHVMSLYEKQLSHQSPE
#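 Also added – OMFP at 25 µM · Test system – STEP tyrosine phosphatase · Technique – FITC-channel fluorescence of OMFP product · Schedule – 20 min at room temperature, dark · Evaluation – control-normalized % inhibition with plate pattern correction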
# Scp-1 conf: confirmation of human Scp-1 phosphatase inhibitors; inhibition, % at 20 µM; shares compounds with Scp-1 inhibitor; 2,500 compounds, 61% hits; recombinant SCP-1 catalytic domain, phosphate release, malachite green absorbance; AID 540281;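 note: plate controls were DMSO with enzyme for no effect and buffer wells lacking enzyme for full effect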
# Scp-1 MG ctr: colorimetric interference in Scp-1 counter-screen; shares compounds with Scp-1 inhibitor; Colorimetric interference counterscreen, malachite green absorbance 630 nm; apparent inhibition (interference), % at 20 µM; 2,500 tested, under 10 active;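 note: compounds added after enzyme reaction finished so only phosphate colour detection is probed; plate controls were DMSO wells with completed Scp-1 reaction for no effect and substrate wells lacking enzyme for full effect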
# Scp-1 Tm shift: Scp-1 (human) binding by thermal shift | Recombinant SCP1, Sypro Orange thermal shift Tm | thermal shift relative to vanadate control, % at 40 µM | shares compounds with Scp-1 inhibitor | AID 540329 | 1,500 compounds, 25% hits;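 active = substances whose mean melting-temperature shift, as a percentage of the reference inhibitor's shift, reaches about 5.3%, limit read from the data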;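 note: 0% = Tm of DMSO wells and 100% = Tm with sodium orthovanadate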
# Active calls of the source: *; . = no result given. Most compounds without a hit are left out; they make up all but 1.9% or so of the library.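 Rule for the calls, unless noted: active = inhibition of at least 30% at 20 µM; inactive = the rest.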
SMILES,SUMO1-SIM PPI,Scp-1 inhibitor,DNMT1 inh,LMPTP inh,UBC9 SUMO inh,STEP inh,Scp-1 conf,Scp-1 MG ctr,Scp-1 Tm shift
NS(=O)(=O)c1ccc(CCNC(=O)c2ccc3nccnc3c2)cc1,11,99*,43,55*,.,8,76*,-7,1
Cc1nn(Cc2n[nH]c(=S)n2Cc2ccccc2)c(C)c1Cl,1,1,2,-5,9,-2,.,.,.
O=C(Nc1ccc2c(c1)nc1n2CCN(C2CCCCC2)C1)c1ccco1,-5,-1,-8,16,38,-1,.,.,.
COc1ccc(Cl)cc1NC(=O)NCCN1CCNC1=O,0,-11,-1,-1,-8,0,-22,-15,.
O=C(Nc1cccc2nsnc12)c1ccc2c(c1)OCCO2,-20,70*,-11,0,30,2,-16,-16,.
CC1Cc2cccc3ccc(=O)n(c23)C1 (stereo not drawn),-5,0,0,-1,.,-2,.,.,.
Cc1ccccc1NC(=O)CN1C(=O)N/C(=C\c2ccccc2OCc2ccc(C(=O)O)cc2)C1=O,-13,103*,29,36,49,3,83*,-13,-487
Cc1nn(C)cc1C(C)NC(=O)c1cc(COc2ccc(F)c(F)c2)on1 (stereo not drawn),2,-2,-3,0,-2,-1,.,.,.
CCOC(=O)c1nn(-c2ccc(F)cc2)cc1O,3,-7,1,-2,-11,4,.,.,.
CC1(c2ccc3c(c2)OCO3)NC(=O)N(CC(=O)Nc2ccccc2[N+](=O)[O-])C1=O (stereo not drawn),-31,-3,1,-1,.,-3,.,.,.
CCn1ncc(Br)c1C(=O)NC(C)c1ccccc1 (stereo not drawn),3,81*,1,-1,-12,-19,-1,-5,.
COc1ccc(C(=O)OCC[N+]2(C)CCOCC2)cc1,-1,57*,0,0,-9,0,10,-4,.
CCN(C(=O)COC(=O)/C=C/c1ccc(F)cc1)C1CCCCC1,-7,-1,-5,2,.,-1,.,.,.
CCC1CCCCN1C(=O)COC(=O)c1cncc(Br)c1 (stereo not drawn),0,.,0,-1,.,0,.,.,.
O=C(OCc1ccccc1)N1CCC2CC1c1cc(-c3cc4ccccc4o3)ccc12 (stereo not drawn),2,.,2,5,.,1,.,.,.
O=C(c1ccc2c(c1)OCCO2)C1CCN(C(=O)Nc2ccccc2F)CC1,1,-3,5,-1,-1,-1,.,.,.
N#Cc1ccc(-c2c(-c3ccccc3)ncc3cc(F)ccc23)cc1,-2,5,6,1,.,1,.,.,.
Cc1cccc(-n2ccc(=O)c(C(=O)Nc3ccc(S(=O)(=O)Nc4nccs4)cc3)n2)c1,6,-5,-1,5,4,2,.,.,.
O=C(Nc1cccc([N+](=O)[O-])c1)c1cnccn1,-9,58*,16,3,9,4,56*,-17,6.4*
O=S(=O)(NCCN1CCN(S(=O)(=O)c2ccccc2F)CC1)c1ccccc1F,-6,-10,-4,-9,.,-1,.,.,.
Cc1cn(CC(=O)N[C@H](C)c2cccc3ccccc23)c(=O)[nH]c1=O,0,0,1,-2,.,-2,-21,-20,.
N#CC1(NC(=O)COc2ccccc2[N+](=O)[O-])CCCCC1,-4,52*,3,-2,.,-2,73*,-22,-7
N#CCC(=O)Nc1ccc(C(=O)OCC(=O)N2CCCC2=O)cc1,2,30,4,-1,.,-1,.,.,.
Cc1ccc(/C=C2\SC(=S)N(CCCC(=O)Nc3cccc(C(=O)O)c3)C2=O)cc1,-10,40,2,2,4,7,.,.,.
C[C@H](CO)N1C[C@H](C)[C@@H](CN(C)Cc2ccccc2)Oc2c(NS(=O)(=O)c3cn(C)cn3)cccc2C1=O,-4,69*,-2,-1,.,2,-4,-13,.
SMILES,SUMO1-SIM PPI,Scp-1 inhibitor,DNMT1 inh,LMPTP inh,UBC9 SUMO inh,STEP inh,Scp-1 conf,Scp-1 MG ctr,Scp-1 Tm shift
COc1ccc(S(=O)(=O)Nc2ccc3c(c2)C(=O)N([C@H](C)CO)C[C@H](C)[C@@H](CN(C)S(=O)(=O)c2ccc(OC)cc2)O3)cc1,2,66*,-8,-1,.,1,14,2,.
C/C(=N/NC(N)=S)c1cc2ccc(O)cc2oc1=O,-1,55*,47,10,20,-3,36*,-12,5
Cc1ccccc1OCc1nc2ccccc2c(=O)n1/N=C/c1c[nH]c2ccccc12,1,-4,8,1,-35,1,.,.,.
COc1ccc(OC)c(/C=N/NC(=O)CC2C(=O)NN=C2C)c1 (stereo not drawn),-8,-2,4,0,32,-1,2,-6,.
CCCCNC(=O)c1ccc2nc(-c3ccco3)c(-c3ccco3)nc2c1,40*,53*,81*,48,30,3,51*,-6,13*
CCc1c(C)nc2cc(-c3cccc(Br)c3)[nH]n2c1=O,12,93*,2,1,5,22,62*,-12,-4
COc1ccc2c(c1)c(=O)oc1c(C)c(OCc3ccc(C(=O)O)cc3)ccc12,45*,93*,5,58*,55*,41*,58*,-10,-12
Cc1ccccc1/C=C/c1cccc[n+]1C,-9,93*,-2,-1,7,-1,-23,-20,.
O=C(CCCOc1ccc(Cl)cc1Cl)N/N=C/c1cccc([N+](=O)[O-])c1,-8,92*,13,19,-13,3,55*,-10,3
C[C@H](CO)N1C[C@H](C)[C@@H](CN(C)Cc2cccc(F)c2)Oc2cc(-c3cccc(C#N)c3)ccc2S1(=O)=O,3,.,0,0,.,2,.,.,.
CCN(CC)S(=O)(=O)c1ccc(OC)c(NC(=O)Cc2cccs2)c1,4,87*,45,32,23,2,74*,-11,6.3*
Cc1c(CCC(=O)O)c(=O)oc2cc(OCc3ccccc3Br)ccc12,19,83*,-3,4,20,3,76*,-9,-11
O=C(CSc1n[nH]c(-c2ccco2)n1)Nc1ccccc1Cl,1,-1,1,-2,-2,-2,.,.,.
